# High-throughput results: PubChem BioAssay, several laboratories
# This is one part of a sample in which hits are shown more often than they occur.
# HSF-1 act – increases HSF-1 driven luciferase reporter signal; activation, % at 9 µM; 300,000 tested, 1.7% active; NIH3T3-HGL HSF-1 luciferase reporter, MG132, 8 h; 100% = twice DMSO control signal;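 active = mean replicate activation of at least 50% with a set share of replicates each reaching 50%; inconclusive = only one of those two conditions met; inactive = mean below 50% and too few replicates reaching it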;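 also: 0% = median of the neutral control wells and 100% = twice that signal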
# Hsp70 act – switches on Hsp70 transcription; HeLa Hsp70 promoter luciferase reporter, luminescence; scaled: vehicle 0, proteasome-inhibitor control 100%; activation, % at 10 µM; 200,000 tested, 0.04% active;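 active = activation above the mean across all tested compounds plus 3 SD, cutoff set per campaign, cut at about 5.5% in these data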;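 also: 100% = MG132 at 30 µM as the positive control and 0% = DMSO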
# Lmaj promast – reduces viability of Leishmania major promastigotes; inhibition, % at 10 µM; 200,000 tested, 9% active; resazurin fluorescence viability; in the data active = inhibition above about 50%;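 also: promastigotes grown with compound for 44 hours at 28 °C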
# HSF1 inhib – HSF1 inhibition; NIH3T3-HGL HSE-luciferase, MG132-induced, luminescence 8 h; active compounds read low; activity change, negative = inhibition, % at 7.5 µM (by protocol); 300,000 tested, 0.77% active; AID 2098;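 active = more than half of replicate wells show activity change below -50%, luminescence cut by over half; inconclusive = some wells, but at most half, below -50%; inactive = no replicate well below -50%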;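 also: luciferase reports HSF-1 transcriptional activity via heat shock element; 0% = median of DMSO wells and -100% = zero luminescence signal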
# T cruzi inh – T. cruzi replication inhibition; T. cruzi beta-gal in NIH3T3, luminescence, 90 h; inhibition, % (test concentration not listed); 300,000 tested, 1.4% active; AID 1885;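 active = mean inhibition across valid replicates above about 55%, limit read from the data; inconclusive = mean below that limit but half or more replicates reach it; inactive = mean below it, under half of replicates reach it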;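 also: signal also drops with host cell toxicity which is not excluded here; 0% = plate median of DMSO wells and 100% = zero luminescence signal; higher percent means less beta-gal luminescence so fewer parasites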
#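 System: mouse NIH/3T3 fibroblasts infected with β-gal-expressing T. cruzi Tulahuen C4 / Input: NIH/3T3 cells, 5,000 per well / Buffer or medium: Low-serum DMEM with 2% FBS / Probe or stimulus: 5000 reporter trypomastigotes per well / Schedule: ≥90 h infection period, 3 h prior cell attachment / Measured by: GalScreen luminescence, 60 min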
# L major 1uM – inhibitors of Leishmania major promastigote growth, repeat at 1 uM; shares compounds with Lmaj promast; 1,100 tested, 13% active; inhibition, % at 1 µM; L. major promastigote growth, resazurin fluorescence, 48 h; AID 1258;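 active = inhibition above about 50% in both repeat tests, limit read from the data; inconclusive = one repeat under the set limit, the other over it; inactive = both repeats under the set limit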
# * = called active by the depositor; ? = inconclusive; · = no result shown.
SMILES,HSF-1 act,Hsp70 act,Lmaj promast,HSF1 inhib,T cruzi inh,L major 1uM
CC(=O)/C=C/n1c(=S)oc2ccccc21,141*,1,100*,111,21,18
O=C(CCc1nnc(CCc2ccccc2)o1)N1CCCC1c1nccs1 (stereo not given),10,0,-4,0,-6,·
COc1ccc(CCNC(=O)c2ccc3c(c2)OCCO3)cc1,31,0,3,12,8,·
O=C(NC1CCCC1)C(c1ccc(F)cc1)N(Cc1ccc(Cl)cc1)C(=O)CCl (stereo not given),16,0,99*,3,3,51*
COc1ccc(CN2CCCCCC2)cc1OC,-22,·,·,-11,15,·
O=C(O)c1cc(Cl)c2ccccc2c1O,32,1,-7,5,-6,·
COCCNC(=S)NC12CC3CC(CC(C3)C1)C2,5,0,53*,-3,-23,0
COc1ccc(CNS(=O)(=O)c2ccc3c(c2)CCN3C(=O)C2CCC2)cc1,-14,·,·,8,-3,·
C=C1SC(=Nc2c(C)cccc2Cl)N(C(=O)c2sc3ccccc3c2Cl)C12CCCCC2,9,·,·,5,34,·
C1=C(CCNCC2CCCCC2)CCCC1,·,0,92*,·,·,47
Oc1ccc(Cl)cc1C1=NCCNC(C(F)(F)C(F)F)=C1,-7,0,76*,-5,7,-18
CC(=O)Nc1ccc(S(=O)(=O)NC2CC3CCC2C3)cc1 (stereo not given),3,·,·,0,10,·
COC(=O)N/N=C\C=C\c1ccc2c(c1)OCO2,19,0,-4,18,-11,·
CN1CCCCc2c1[nH]c1ccccc1c2=O,0,2,98*,3,-16,-3
c1cncc(-c2nnc(-c3cccnc3)nn2)c1,12,0,97*,-1,-2,-22
O=C(O)CCC(=O)N1CC=C(c2ccccc2)CC1,-23,0,63*,-22,15,-7
O=C(Cn1c(=O)n2ncnc2c2c3c(sc21)CCCC3)c1ccccc1,24,0,74*,4,17,-10
COc1ccc(NC(=O)c2cc3c(Cl)nc4ccccc4c3s2)c(OC)c1,18,0,0,21,-15,·
CC(C)c1ccc(S(=O)(=O)c2ccc(NN)cc2)cc1,·,0,97*,·,·,-4
Cn1c(SC2=CS(=O)(=O)c3ccccc32)nc2ccccc21,-1,1,99*,8,0,15
Clc1ccc2nnnc(-c3ccccc3)c2c1,-7,1,86*,-5,21,4
CCc1ccccc1S(=O)(=O)c1c(C)cc(C)nc1Cl,-7,·,·,-4,12,·
NC(=O)c1ccc(S(=O)(=O)N2CCSCC2)cc1,4,·,·,-5,4,·
O=[N+]([O-])c1ccc(N/N=C/c2c[nH]c3ccccc23)cc1,155*,0,98*,103,5,-18
COc1ccc([C@@H]2Sc3cc(OC)ccc3N(CCN(C(C)C)C(C)C)C(=O)[C@H]2OC(C)=O)cc1,-4,0,74*,-3,37,-5
SMILES,HSF-1 act,Hsp70 act,Lmaj promast,HSF1 inhib,T cruzi inh,L major 1uM
CCCNCC1C(Oc2ccc(Cl)cc2)C(=O)N1c1ccccc1C (stereo not given),2,0,91*,5,-14,-12
CCN1C(=O)/C(=C\c2ccc(-c3cccc(C(=O)OC)c3)o2)SC1=Nc1ccc(C(=O)O)cc1,-1,·,·,1,10,·
CCN(CC)c1ccc(NC(=O)CN2CCN(S(=O)(=O)c3cc(Cl)ccc3OC)CC2)cc1,5,0,54*,5,10,66*
COc1ccc(C(=O)/C=C/c2ccc(OC)cc2OC)c(O)c1,21,0,-5,6,-21,·
COc1cc(C(=O)Oc2cc(C)cc(C)c2)cc(OC)c1OC,-11,0,-7,1,2,·
CCc1cc(Cn2nc(-c3ccccc3)cc2C(=O)NCc2ccccc2OC)on1,37,·,·,13,-5,·
CC(=O)c1sc(NC(=O)Cc2c(F)cccc2Cl)nc1C,3,·,·,6,10,·
Cc1ccc(-c2nc(CSCC(=O)NCCN3CCN(Cc4ccccc4)CC3)c(C)o2)cc1,-8,0,52*,-12,8,-26
ClC(Br)=C(n1cnc2ccccc21)n1cnc2ccccc21,8,0,100*,7,5,-20
CCOC(=O)C1CCN(S(=O)(=O)c2ccc(Cl)cc2OC)CC1,6,0,-1,7,-16,·
CC(C)CC(=O)OC1C(N2CCOCC2)c2c(ccc(/C=C/C(=O)N3CCOCC3)c2O)OC1(C)C (stereo not given),1,0,90*,-1,-4,-16
CCc1cc(=O)oc2cc(C)cc(OCC(=O)N3CCC(C(=O)NC(C)C)(c4ccccc4)CC3)c12,2,·,·,0,8,·
O=C(O)c1cc(-c2cccc(Cl)c2)nc2nc(N3CCCCC3)sc12,19,-1,63*,-5,2,-10
COC(=O)[C@@H]1CC[C@H](C)[C@@H](c2ccc(C)cc2)N1C(=O)c1ccc(/C=N/OCC[C@@H]2C=C[C@H](OC(C)=O)[C@@H](COC(C)=O)O2)cc1,12,0,96*,0,5,-17
COc1ccc(S(=O)(=O)NC(C)C(=O)NCc2ccc3c(c2)OCO3)cc1OC (stereo not given),49,·,·,6,-5,·
CN1C[C@@H]2C[C@@H](c3cccn3-c3nccs3)N3CCC[C@@]23C1=O,-23,0,0,-8,8,·
O=[N+]([O-])c1ccc2c(c1)C(N1CCOCC1)/C(=C/COc1ccc3ccccc3c1Br)O2 (stereo not given),10,0,97*,4,34,-1
O=S1(=O)N=C(Nc2ccc(N3CCOCC3)cc2)c2ccccc21,-39,0,-7,-20,-5,·
CCCCN(C1CCS(=O)(=O)C1)S(=O)(=O)c1ccc(OC)cc1 (stereo not given),-3,·,·,-5,-7,·
O=C1CCN(c2ccc([N+](=O)[O-])cc2F)CC1,21,0,-13,6,-14,·
c1ccc(-c2n[nH]c(-c3ccccn3)n2)nc1,9,0,100*,4,7,-9
Cn1c(C(=O)N2CCc3ccccc3C2)cc2c(=O)n3ccccc3nc21,-5,0,97*,-4,-14,-9
CCN(CC)CCCNC(=O)CN1N=C(c2ccc(OC)cc2)CCC1=O,-1,·,·,0,-2,·
O=c1[nH]cc([N+](=O)[O-])cc1Br,-3,0,61*,-1,-13,-5
CC(NC(=O)CCCCCN1C(=O)c2ccccc2C1=O)c1ccc2c(c1)CCCC2 (stereo not given),33,0,34,15,16,·
COc1ccc(N2CCN(CC(=O)c3ccc(Cl)cc3)CC2)cc1,-15,·,·,4,7,·
COc1ccc(NS(=O)(=O)c2cc(NC(=O)c3nc4nc(C)cc(C)n4n3)ccc2C)cc1,·,0,72*,·,·,10
